Screening data: PubChem, Sanford-Burnham Center for Chemical Genomics
These entries were drawn from the full list.
Apaf1 activ: activates human Apaf-1 apoptosome; AID 489031; hit rate 0.31% among 330,000; O14727; Apaf-1 apoptosome caspase-3 activation, DEVD-Rh110 fluorescence; hits give low values; activity change, negative = activation, % at 20 µM;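 active = activity change at or below -40% at 20 µM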
Target sequence (O14727 whole entry, looked up): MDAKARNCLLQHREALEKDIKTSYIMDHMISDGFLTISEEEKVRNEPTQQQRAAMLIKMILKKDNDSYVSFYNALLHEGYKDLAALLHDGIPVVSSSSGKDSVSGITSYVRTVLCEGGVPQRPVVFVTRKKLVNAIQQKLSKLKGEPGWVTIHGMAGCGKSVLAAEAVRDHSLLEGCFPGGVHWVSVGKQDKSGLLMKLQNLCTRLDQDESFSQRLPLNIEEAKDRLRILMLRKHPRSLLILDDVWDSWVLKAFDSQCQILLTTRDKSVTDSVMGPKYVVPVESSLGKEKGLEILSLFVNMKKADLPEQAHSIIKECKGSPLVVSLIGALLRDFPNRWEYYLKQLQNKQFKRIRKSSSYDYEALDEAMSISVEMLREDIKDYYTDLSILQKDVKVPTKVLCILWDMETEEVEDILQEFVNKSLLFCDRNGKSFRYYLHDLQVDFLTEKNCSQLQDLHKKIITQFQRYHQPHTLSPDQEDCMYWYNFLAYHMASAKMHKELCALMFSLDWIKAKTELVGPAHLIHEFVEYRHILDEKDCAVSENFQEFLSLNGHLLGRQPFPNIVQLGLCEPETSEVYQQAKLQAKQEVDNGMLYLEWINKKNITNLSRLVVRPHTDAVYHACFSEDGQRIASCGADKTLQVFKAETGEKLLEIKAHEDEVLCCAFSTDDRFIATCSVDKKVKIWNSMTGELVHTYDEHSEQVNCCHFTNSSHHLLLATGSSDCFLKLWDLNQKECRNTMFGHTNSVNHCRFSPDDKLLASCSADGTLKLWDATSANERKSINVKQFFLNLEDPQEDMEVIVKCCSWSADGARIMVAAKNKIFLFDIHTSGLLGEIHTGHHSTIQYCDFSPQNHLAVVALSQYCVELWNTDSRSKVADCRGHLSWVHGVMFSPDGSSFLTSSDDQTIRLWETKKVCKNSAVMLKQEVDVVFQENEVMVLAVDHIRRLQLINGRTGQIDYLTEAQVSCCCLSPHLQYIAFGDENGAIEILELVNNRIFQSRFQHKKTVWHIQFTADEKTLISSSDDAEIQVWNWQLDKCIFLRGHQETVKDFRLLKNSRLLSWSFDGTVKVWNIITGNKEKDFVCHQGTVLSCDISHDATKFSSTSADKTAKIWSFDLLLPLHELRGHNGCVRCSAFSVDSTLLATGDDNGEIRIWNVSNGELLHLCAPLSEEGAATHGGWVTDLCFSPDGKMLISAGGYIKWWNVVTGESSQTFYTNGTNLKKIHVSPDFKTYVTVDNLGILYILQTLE
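Material: reconstituted apoptosome of Apaf-1, cytochrome c, caspase-9, procaspase-3; times: 30 min preincubation, 50 min reaction, room temperature; measured by: fluorescence, 540 nm emission, 480 nm excitation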
Rh110 interf act: counter-screen for Apaf-1 activators: fluorescence interference; shares compounds with Apaf1 activ; Rh110 fluorescence interference, quenched caspase reaction, Ex480/Em540; fluorescence interference (activity change), % at 20 µM, hits read low; 980 tested, under 10 active;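 active = mean activity change at or below -40% when tested at 20 µM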
Apaf-1 act conf2: confirmation of human Apaf-1 activators; shares compounds with Apaf1 activ; reconstituted apoptosome caspase-3 activity, DEVD-Rh110 fluorescence; hits give low values; activity change, negative = activation, % at 20 µM; hit rate 5% among 980; AID 504617;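 active = mean activity change at or below -40%, meaning activation of 40% or more, at 20 µM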
Apaf1 act interf: Apaf-1 activator counter-screen fluorescence artifact. shares compounds with Apaf1 activ. fluorescence interference counterscreen, Apaf-1 activator assay. EC50, µM. 55 tested, under 10 active. AID 588592; call rule not given here
Of the large screens only hits and unclear results are named; the others gave an inactive call (follow-up assays come after a bar, where shown).

COCCn1c(N)c(C(=O)NCc2cccs2)c2nc3ccccc3nc21	none
Cc1ccccc1Oc1ncnc2oc(-c3ccccc3)cc12	Apaf1 activ -75 | Rh110 interf act inactive | Apaf-1 act conf2 inactive
COc1cc2[nH]c(=O)n(Cc3ccc(C(=O)NC4CCCC4)cc3)c(=O)c2cc1OC	Apaf1 activ -52.8 | Rh110 interf act inactive | Apaf-1 act conf2 inactive
O=C1c2ccccc2-c2onc3c(N4CCN(CCO)CC4)cc(N4CCN(C(=O)c5ccco5)CC4)c1c23	none
Cc1ccc(Oc2nsnc2N2CCOCC2)cc1	Apaf1 activ -106 | Rh110 interf act inactive | Apaf-1 act conf2 inactive
COc1ccc(S(=O)(=O)/N=C2\C=C(Nc3ccc(O)cc3)C(=O)c3ccccc32)cc1	none
COc1cc(OC)c2c(-c3ccccc3)cc(=O)oc2c1C(CCN1CCCC(C)C1)c1ccc2c(c1)OCO2 (stereo not given)	none
Cc1[nH]n(-c2ccccc2)c(=O)c1C(c1ccc(O)c([N+](=O)[O-])c1)c1c(C)[nH]n(-c2ccccc2)c1=O	none
C#CCOCCOCCOCCNc1nc(N2CCOCC2)nc(N2CCN(C(=O)CCCCCCCCCCNC(=O)[C@H]([C@@H](C)CC)n3cc(CCCCN=C(N)N)nn3)CC2)n1	none
CCOC(=O)C1=NNC2C(=O)N(C3CCCCC3)C(=O)C12 (stereo not given)	Apaf1 activ -79 | Rh110 interf act inactive | Apaf-1 act conf2 inactive
Cc1ccc(-c2csc(NC(=O)C3=NN(C4CCS(=O)(=O)C4)C(=O)CC3)n2)cc1 (stereo not given)	Apaf1 activ -58.0 | Rh110 interf act inactive | Apaf-1 act conf2 inactive
CCCC1=Nc2cc(C(=O)NCCCOCC)ccc2Sc2ccccc21	none
N#CC1=C(N)Oc2n[nH]c(-c3cccs3)c2C1c1ccsc1 (stereo not given)	none
CC1CC(C)(C)NC(=O)O1 (stereo not given)	Apaf1 activ -88 | Rh110 interf act inactive | Apaf-1 act conf2 inactive
Cc1cccn2c(=O)c3cc(C(=O)NC4CCCCC4)c(=N)n(Cc4ccccc4)c3nc12	none
O=C(NC1(O)C(=O)c2ccccc2C1=O)c1c(Cl)cccc1Cl	none
COc1ccc(-c2cnc(OC(C)(C)C)nc2OC(C)(C)C)cc1OC	Apaf1 activ -264.5 | Rh110 interf act inactive | Apaf-1 act conf2 inactive
Cc1cc(C)c(C(N)=O)c(Nc2cccc3ccccc23)n1	none
CC(C(=O)O)N1C(=O)/C(=C/C=C/c2ccco2)SC1=S (stereo not given)	none
Cc1cccc(C)c1NC(=O)CN(C)C(=O)c1ccccc1SCC(=O)N1CCCC1	none
COc1ccc(C(CC(=O)c2ccc(O)cc2)S(=O)(=O)c2ccc(C)cc2)cc1 (stereo not given)	Apaf1 activ -64 | Rh110 interf act inactive | Apaf-1 act conf2 inactive
CCC(CO)Oc1cc(NCc2ccncc2)c2ncn(C(C)C)c2c1 (stereo not given)	none
O=[N+]([O-])c1cccnc1SCc1ccccc1	Apaf1 activ -514.3 | Rh110 interf act inactive | Apaf-1 act conf2 inactive
COCC(=O)O[C@]1(CCN(C)CCCc2nc3ccccc3[nH]2)CCc2cc(F)ccc2[C@@H]1C(C)C	none
FC(F)(F)c1cc(CO[C@@H]2CCCN[C@@H]2c2ccccc2)cc(C(F)(F)F)c1	none
CCCC(=O)N1c2ccccc2[C@@H](N(C(C)=O)c2ccccc2)C[C@H]1C	Apaf1 activ -55 | Rh110 interf act inactive | Apaf-1 act conf2 inactive
CCCCCCOC(=O)C(C#N)c1nc2ccccc2nc1N1CCN(CC)CC1 (stereo not given)	none
C#CCOCCOCCOCCNc1nc(N2CCN(C(=O)CCCCCCCCCCNC(=O)[C@H](CCCCN)n3cc(CCCC(=O)O)nn3)CC2)nc(N2CCN(C(=O)CCCCCCCCCCNC(=O)[C@H](CCCN=C(N)N)n3cc(C[C@@H](C)CC)nn3)CC2)n1	none
COc1ccc2c(c1)OC[C@H]1[C@H]2N2C(=O)c3cc(OC)c(OC)cc3NC(=O)[C@@]2(C)[C@H]1c1ccccc1	Apaf1 activ -143 | Rh110 interf act inactive | Apaf-1 act conf2 inactive
O=C(NCC(c1ccco1)N1CCN(c2ccc(F)cc2)CC1)c1ccc2c(c1)OCO2 (stereo not given)	Apaf1 activ -155.2 | Rh110 interf act inactive | Apaf-1 act conf2 inactive
C#CCOCCOCCOCCNc1nc(N2CCN(C(=O)[C@H](Cc3ccc(O)cc3)n3cc([C@@H](N)C(C)CC)nn3)CC2)nc(N2CCN(C(=O)[C@H](Cc3cc4ccccc4[nH]3)n3cc([C@@H](N)CC(C)C)nn3)CC2)n1 (stereo not given in full)	none
O=C(Nc1ccccc1)Nc1ccc(O)c2ccccc12	none
COc1ccc(C(=O)Nc2nc3c(s2)Cc2cc(OC)ccc2-3)cc1	none
CCOC(=O)c1c2c(n(C)c1C)C(=O)C(=O)c1ccc(Br)cc1-2	none
CC(NC(=O)c1ccco1)C(=O)OCc1cccc(C(F)(F)F)c1 (stereo not given)	Apaf1 activ -50 | Rh110 interf act inactive | Apaf-1 act conf2 inactive
CCN(CC)c1ccc(N=Cc2ccc([N+](=O)[O-])o2)cc1	none
COC/C=C/C1=CC2=CC(=O)C(C)(OC(=O)c3cnc4ccccc4n3)C(=O)C2=CN1CC(C)C (stereo not given)	none
CCC(OCC(O)CN1CCCCC1)c1ccccc1 (stereo not given)	Apaf1 activ -516 | Rh110 interf act inactive | Apaf-1 act conf2 inactive
COc1ccccc1NC(=O)c1nc[nH]c1C(=O)Nc1ccccc1OC	none
CC1CCCC(NC(=O)COC(=O)c2ccc([N+](=O)[O-])s2)C1C (stereo not given)	none
COc1ccc(C2CC(c3ccc(OC)cc3)n3nc(NC(=O)c4ccco4)nc3N2)cc1 (stereo not given)	Apaf1 activ -329.7 | Rh110 interf act inactive | Apaf-1 act conf2 inactive
Cc1ccc(NC2=C(NCCO)C(=O)c3ccccc3C2=O)cc1	none
Cc1ccc(-n2nc3c(c2NC(=O)c2ccco2)CS(=O)(=O)C3)cc1C	Apaf1 activ -391 | Rh110 interf act inactive | Apaf-1 act conf2 inactive
COc1ccc(-c2sc3cc4c(cc3c2C#CC2(N)CCCCC2)OCO4)cc1	none
O=C1O/C(=C\C(=O)N2CCOCC2)c2ccccc21	Apaf1 activ -141 | Rh110 interf act inactive | Apaf-1 act conf2 inactive
COc1cccc(NC(=O)c2cc(C(=O)Nc3cccc(OC)c3)n(C)n2)c1	none
Cc1c(C=O)c(Cl)n(C)c(=O)c1C#N	none
CS(=O)(=O)Nc1ccc(C(=O)Nc2ccc3c(c2)OCO3)cc1	Apaf1 activ -58 | Rh110 interf act inactive | Apaf-1 act conf2 inactive
NC(=O)CSc1nc2c(sc3ccccc32)c(=O)n1CCCN1CCOCC1	Apaf1 activ -236 | Rh110 interf act inactive | Apaf-1 act conf2 inactive
C=CC(=O)Nc1ccc(CN2C(=O)N(c3c(Cl)c(OC)cc(OC)c3Cl)Cc3cnc(NCCCCN(CC)CC)nc32)cc1	none
CC(=O)c1ccc(N2CCN(C(=O)CCN3C(=S)NC(C)(C)CC3C)CC2)cc1 (stereo not given)	Apaf1 activ -139 | Rh110 interf act inactive | Apaf-1 act conf2 inactive
COC(=O)CCC(=O)N1CN2CN(C(=O)CCC(=O)OC)CC([N+](=O)[O-])(C2)C1	Apaf1 activ -152 | Rh110 interf act inactive | Apaf-1 act conf2 inactive
Nc1ccc(N2CCCCC2)c2nonc12	none
CCCOc1cc(NCc2ccccc2)c2ncn(C(C)C)c2c1	none
COc1cc(OC)cc(-c2sc3ccc(OC)cc3c2C#CC2(N)CCCCC2)c1	none
CCCN(CC1CC1)c1nc(N)c2c(N)nc(OC)cc2c1C#N	none
